Reference: ChEMBL document CHEMBL1132413, “Mechanism-based competitive inhibitors of glyoxalase I: intracellular delivery, in vitro antitumor activities, and stabilities in human serum and mouse serum” (J Med Chem, 1999)

Key:
B16 [1] = experiment: The compound was tested […] for 100% growth inhibition against B16 melanoma cells.; type: functional, Mus musculus
Summary of the method: (§1)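 B16 melanotic melanoma cells in log growth were plated at 5000 cells/well in RPMI 1640 with 10% heat-inactivated FCS and gentamycin at 37 °C under 5% CO2. Cells were exposed for 48 h to at least five drug concentrations, in triplicate, with fresh diethyl ester added at 0, 12, 24 and 36 h. Cells were trypsinized and counted on a Coulter counter. Percentage growth was calculated NCI-style against time-zero and no-drug controls. TGI is 100% growth inhibition and GI50 is 50%. Mean ± SD comes from separate experiments.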

B16 [2] = experiment: The compound was tested […] for 50% growth inhibition against B16 melanoma cells.; type: functional, Mus musculus; summary of the method: as §1
B16 [3] = experiment: The compound was tested […] for 50% cell killing against B16 melanoma cells.; type: functional, Mus musculus
Summary of the method: (§2)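 Cultured cells, not in vivo: log-phase cells seeded at 5000 cells/well in RPMI 1640/10% heat-inactivated FCS with gentamycin, 37 °C, 5% CO2. Exposed 48 h to at least five diethyl ester concentrations in triplicate, with fresh ester added at 0, 12, 24 and 36 h. B16 cells were trypsinised and L1210 cells washed. Counted by Coulter counter, viability by trypan blue. LC50 = concentration giving 50% cell killing.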

L1210 [4] = experiment: The compound was tested […] for 100% growth inhibition against L1210 murine leukemia cells.; type: functional, Mus musculus
Summary of the method: (§3)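 L1210 leukemia cells in log growth were seeded at 5000 cells/well in RPMI 1640 with 10% heat-inactivated FCS and gentamycin at 37 °C under 5% CO2. At least five concentrations spanning the GI50 were tested in triplicate for 48 h, with ester replenished at 0, 12, 24 and 36 h. Washed cells were Coulter-counted. PG = 100×(test−tzero)/(ctrl−tzero). TGI is 100% growth inhibition and GI50 is 50%. Mean ± SD comes from independent experiments.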

L1210 [5] = experiment: The compound was tested […] for 50% cell killing against L1210 murine leukemia cells.; type: functional, Mus musculus; summary of the method: as §2
L1210 [6] = experiment: The compound was tested […] for 50% growth inhibition against L1210 murine leukemia cells.; type: functional, Mus musculus; summary of the method: as §3
[7] = tested on: Glyoxalase I (Homo sapiens); experiment: The compound was tested for inhibitory activity against human glyoxalase I.
[8] = tested on: Glyoxalase I (Homo sapiens); experiment: as above; remark: listed apart in the source
[9] = tested on: Glyoxalase I (Homo sapiens); experiment: as above; remark: listed apart in the source

Structure (SMILES) | TGI (B16 [1]) [µM] | GI50 (B16 [2]) [µM] | LC50 (B16 [3]) [µM] | TGI (L1210 [4]) [µM] | LC50 (L1210 [5]) [µM] | GI50 (L1210 [6]) [µM] | Ki [7] [µM] | Ki [8] [µM] | Ki [9] [µM]
CCOC(=O)CNC(=O)C(CSC(=O)N(O)c1ccccc1)NC(=O)CCC(N)C(=O)OCC.Cl (configuration not stated) | >100 | >100 | >100 | 135 | 271 | 84 | 0.16 | 0.16 | –
CCOC(=O)CNC(=O)C(CSC(=O)N(O)c1ccc(Cl)cc1)NC(=O)CCC(N)C(=O)OCC.Cl (configuration not stated) | ~23 | 15 | ~47 | 27 | 54 | 7 | – | 0.046 | 0.046
CCOC(=O)CNC(=O)C(CSC(=O)N(O)c1ccc(Br)cc1)NC(=O)CCC(N)C(=O)OCC.Cl (configuration not stated) | 33 | 11 | 54 | 7 | 17 | 3 | – | 0.014 | 0.014
CCOC(=O)CNC(=O)[C@@H](CSCc1ccc(Br)cc1)NC(=O)CCC(N)C(=O)OCC (some centres not stated) | 23 | 14 | 56 | 11 | 26 | 7 | – | 0.17 | 0.17
